Data taken from ChEMBL document CHEMBL3044755, “5-Methyl-1,2,3-thiadiazoles synthesized via ugi reaction and their fungicidal and antiviral activities” (J Agric Food Chem, 2010).

Columns and labels:
Rhizoctonia solani = assay: Fungicidal activity against Rhizoctonia solani at 50 ug/ml by growth inhibition method; format: functional; conditions: read-out: GI
Outline: (§1)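 Mycelial growth inhibition on potato dextrose agar. The panel covered Alternaria solani, Botrytis cinerea, Cercospora arachidicola, C. beticola, Colletotrichum lagenarium, Fusarium oxysporum, Gibberella zeae, Puccinia triticina, Phytophthora infestans, Physalospora piricola, Pellicularia sasakii and Rhizoctonia solani.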

Puccinia triticina = assay: Fungicidal activity against Puccinia triticina at 50 ug/ml by growth inhibition method; format: functional; conditions: read-out: GI; outline: as §1
Thanatephorus cucumeris = assay: Fungicidal activity against Thanatephorus cucumeris at 50 ug/ml by growth inhibition method; format: functional; conditions: read-out: GI; outline: as §1
[1] = system: Botryosphaeria berengeriana; assay: Fungicidal activity against Botryosphaeria berengeriana at 50 ug/ml by growth inhibition method; format: functional; conditions: read-out: GI; outline: as §1
Phytophthora infestans = assay: Fungicidal activity against Phytophthora infestans at 50 ug/ml by growth inhibition method; format: functional; conditions: read-out: GI; outline: as §1
Fusarium graminearum = assay: Fungicidal activity against Fusarium graminearum at 50 ug/ml by growth inhibition method; format: functional; conditions: read-out: GI; outline: as §1
Colletotrichum lagenaria = assay: Fungicidal activity against Colletotrichum lagenaria at 50 ug/ml by growth inhibition method; format: functional; conditions: read-out: GI; outline: as §1
Cercospora beticola = assay: Fungicidal activity against Cercospora beticola at 50 ug/ml by growth inhibition method; format: functional; conditions: read-out: GI; outline: as §1
Mycosphaerella arachidis = assay: Fungicidal activity against Mycosphaerella arachidis at 50 ug/ml by growth inhibition method; format: functional; conditions: read-out: GI; outline: as §1
Alternaria solani = assay: Fungicidal activity against Alternaria solani at 50 ug/ml by growth inhibition method; format: functional; conditions: read-out: GI; outline: as §1
Nicotiana tabacum [2] = assay: Induction of systemic acquired resistance activity in TMV infected-Nicotiana tabacum (tobacco) leaves at 50 ug/ml; format: functional
Outline: (§2)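 Tobacco/TMV system used for systemic acquired resistance induction. Inhibition ratio calculated from mean lesion numbers on inoculated leaves relative to corresponding control. Tiadinil and ribavirin run as controls.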

Nicotiana tabacum [3] = assay: Phytotoxicity against Nicotiana tabacum (tobacco) plant; format: organism-based; conditions: in vivo
Nicotiana tabacum [4] = assay: Induction of systemic acquired resistance activity in TMV infected-Nicotiana tabacum (tobacco) leaves at 100 ug/ml; format: functional; outline: as §2
Tobacco mosaic virus [5] = assay: In vivo antiviral activity against Tobacco mosaic virus (TMV) infected tobacco leaves assessed as inactivation effect at 100 ug/ml co-treated with virus for 30 min before inoculation onto leaves measured at 2-3 days after viral challenge; format: functional
Outline: (§3)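 TMV (5.88 10-2 μg/mL) mixed with equal volume of compound solution for 30 min, then rubbed onto upper three leaves of six-leaf tobacco; solvent on lower three leaves as control. Lesions counted 2-3 days later, three repetitions. Inhibition (%) = (CK − A)/CK × 100 from mean lesion counts.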

Tobacco mosaic virus [6] = assay: In vivo antiviral activity against Tobacco mosaic virus (TMV) infected tobacco leaves assessed as inactivation effect at 500 ug/ml co-treated with virus for 30 min before inoculation onto leaves measured at 2-3 days after viral challenge; format: functional; outline: as §3
Tobacco mosaic virus [7] = assay: In vivo antiviral activity against Tobacco mosaic virus (TMV) infected tobacco leaves assessed as curative effect at 100 ug/ml treated after viral inoculation measured at 2-3 days after viral challenge; format: functional
Outline: (§4)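 Curative test: whole six-leaf tobacco leaves rubbed with TMV (5.88 10-2 μg/mL), dried in greenhouse, then compound smeared on upper three leaves and solvent on lower three as control. Local lesions scored 2-3 days after inoculation, three repetitions. Inhibition (%) = (CK − A)/CK × 100 on mean lesion numbers.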

Tobacco mosaic virus [8] = assay: In vivo antiviral activity against Tobacco mosaic virus (TMV) infected tobacco leaves assessed as curative effect at 500 ug/ml treated after viral inoculation measured at 2-3 days after viral challenge; format: functional; outline: as §4
Tobacco mosaic virus [9] = assay: In vivo antiviral activity against Tobacco mosaic virus (TMV) infected tobacco leaves assessed as protective effect at 100 ug/ml treated 12 hr before viral inoculation measured at 2-3 days after viral challenge; format: functional
Outline: (§5)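 Six-leaf tobacco; compound solution smeared over whole leaves, dried in greenhouse, then after 12 h TMV (5.88 10-2 μg/mL) rubbed onto upper three leaves, with solvent on lower three leaves as control. Local lesions counted 2-3 days post-inoculation, three repetitions. Inhibition (%) = (CK − A)/CK × 100 from mean lesion numbers.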

Tobacco mosaic virus [10] = assay: In vivo antiviral activity against Tobacco mosaic virus (TMV) infected tobacco leaves assessed as protective effect at 500 ug/ml treated 12 hr before viral inoculation measured at 2-3 days after viral challenge; format: functional; outline: as §5
Tobacco mosaic virus [11] = assay: In vitro antiviral activity against Tobacco mosaic virus (TMV) infected tobacco leaves at 100 ug/ml; format: functional
Tobacco mosaic virus [12] = assay: In vitro antiviral activity against Tobacco mosaic virus (TMV) infected tobacco leaves at 500 ug/ml; format: functional
Fusarium oxysporum = assay: Fungicidal activity against Fusarium oxysporum at 50 ug/ml by growth inhibition method; format: functional; conditions: read-out: GI; outline: as §1
Botrytis cinerea = assay: Fungicidal activity against Botryotinia fuckeliana at 50 ug/ml by growth inhibition method; format: functional; conditions: read-out: GI; outline: as §1
Tobacco mosaic virus [13] = assay: In vitro antiviral activity against Tobacco mosaic virus (TMV) infected tobacco leaves at 200 ug/ml; format: functional

Compound | inhibition of growth at 50 µg/mL (Rhizoctonia solani) [%] | inhibition of growth at 50 µg/mL (Thanatephorus cucumeris) [%] | inhibition of growth at 50 µg/mL [1] [%] | inhibition of growth at 50 µg/mL (Phytophthora infestans) [%] | inhibition of growth at 50 µg/mL (Fusarium graminearum) [%] | inhibition of growth at 50 µg/mL (Colletotrichum lagenaria) [%] | inhibition of growth at 50 µg/mL (Cercospora beticola) [%] | inhibition of growth at 50 µg/mL (Mycosphaerella arachidis) [%] | inhibition of growth at 50 µg/mL (Alternaria solani) [%] | Activity (Nicotiana tabacum [2]) [%] | Activity (Nicotiana tabacum [3]) | Activity (Nicotiana tabacum [4]) [%] | Activity (Tobacco mosaic virus [5]) [%] | Activity (Tobacco mosaic virus [6]) [%] | Activity (Tobacco mosaic virus [7]) [%] | Activity (Tobacco mosaic virus [8]) [%] | Activity (Tobacco mosaic virus [9]) [%] | Activity (Tobacco mosaic virus [10]) [%] | inhibition at 100 µg/mL (Tobacco mosaic virus [11]) [%] | inhibition at 500 µg/mL (Tobacco mosaic virus [12]) [%] | further results
Cc1ccc(N(C(=O)c2nnsc2C)C(C(=O)NC2CCCCC2)c2cccc(Cl)c2)cc1F (centres undefined) | 39 | 0 | 8 | 44 | 27 | 0 | 25 | 27 | 25 | 30 | Non-toxic | 22 | 69 | 79 | 0 | 40 | 29 | 67 | 14 | 18 | inhibition of growth at 50 µg/mL (Puccinia triticina): 14%
Cc1ccc(N(C(=O)c2nnsc2C)C(C(=O)NC2CCCCC2)c2ccc(F)cc2)cc1F (centres undefined) | 2 | 87 | 0 | 25 | 0 | 14 | 0 | 9 | 0 | 41 | Non-toxic | 41 | 69 | 79 | 20 | 52 | 6 | 17 | 24 | 44 | inhibition of growth at 50 µg/mL (Puccinia triticina): 0%
Cc1ccc(N(C(=O)c2nnsc2C)C(C(=O)NC(C)C)c2ccccc2F)cc1F (centres undefined) | 15 | 0 | 0 | 44 | 27 | 14 | 13 | 0 | 38 | 59 | Non-toxic | 7 | 73 | 74 | 47 | 60 | 27 | 60 | 16 | 46 | inhibition of growth at 50 µg/mL (Puccinia triticina): 0%
Cc1ccc(N(C(=O)c2nnsc2C)C(C(=O)NC(C)C)c2ccccc2C(F)(F)F)cc1F (centres undefined) | 17 | 15 | 0 | 44 | 27 | 36 | 13 | 9 | 13 | 30 | Non-toxic | 60 | 67 | 65 | 32 | 44 | 5 | 44 | 57 | 71 | inhibition of growth at 50 µg/mL (Puccinia triticina): 0%
Cc1ccc(N(C(=O)c2nnsc2C)C(C(=O)NC(C)C)c2ccc(O)cc2)cc1F (centres undefined) | 0 | 4 | 0 | 0 | 0 | 0 | 0 | 0 | 0 | 36 | Non-toxic | 7 | 51 | 72 | 28 | 55 | 71 | 76 | 26 | 35 | inhibition of growth at 50 µg/mL (Puccinia triticina): 0%
Cc1cccc(C(C(=O)NC(C)C)N(C(=O)c2nnsc2C)c2ccc(C)c(Cl)c2)c1 (centres undefined) | – | 63 | 51 | 8 | 37 | 13 | 17 | 38 | 44 | 65 | Non-toxic | 49 | 72 | 82 | 33 | 40 | 14 | 48 | – | 34 | inhibition of growth at 50 µg/mL (Fusarium oxysporum): 14%; inhibition of growth at 50 µg/mL (Botrytis cinerea): 76%; inhibition at 200 µg/mL (Tobacco mosaic virus [13]): 18%
Cc1ccc(N(C(=O)c2nnsc2C)C(C(=O)NC(C)C)c2ccccc2C)cc1Cl (centres undefined) | – | 69 | 31 | 10 | 37 | 10 | 17 | 21 | 40 | 37 | Non-toxic | 0 | 23 | 50 | 21 | 42 | 13 | 38 | – | 12 | inhibition of growth at 50 µg/mL (Fusarium oxysporum): 19%; inhibition of growth at 50 µg/mL (Botrytis cinerea): 76%; inhibition at 200 µg/mL (Tobacco mosaic virus [13]): 58%
Cc1ccc(N(C(=O)c2nnsc2C)C(C(=O)NC(C)C)c2ccc([N+](=O)[O-])cc2)cc1F (centres undefined) | 17 | 22 | 0 | 13 | 0 | 0 | 25 | 27 | 0 | 66 | Non-toxic | 7 | 65 | 62 | 0 | 17 | 26 | 27 | 9 | 25 | inhibition of growth at 50 µg/mL (Puccinia triticina): 0%
Cc1ccc(N(C(=O)c2nnsc2C)C(C(=O)NC(C)C)c2ccccc2)cc1Cl (centres undefined) | – | 64 | 47 | 12 | 13 | 11 | 0 | 21 | 39 | 33 | Non-toxic | 41 | 50 | 65 | 30 | 46 | 40 | 57 | – | 43 | inhibition of growth at 50 µg/mL (Fusarium oxysporum): 36%; inhibition of growth at 50 µg/mL (Botrytis cinerea): 85%; inhibition at 200 µg/mL (Tobacco mosaic virus [13]): 30%
Cc1ccc(NC(=O)c2snnc2C)cc1Cl [TIADINIL] | 1 | 46 | 74 | 46 | 36 | – | 40 | 18 | – | 50 | Non-toxic | 52 | 42 | 59 | 46 | 58 | 57 | 75 | 25 | 48 | inhibition of growth at 50 µg/mL (Fusarium oxysporum): 48%; inhibition of growth at 50 µg/mL (Botrytis cinerea): 67%
